Measurements published in PMC4324418 (ACS Chemical Neuroscience, 2014).

Legend:
[1] = rat (data not shown)
wild-type mice [2] = test: Cue-dependent fear conditioning; type: in vivo, mouse; conditions: 3–30 mg/kg prior to the conditioning session
human M4 = target: T1, human M4 (Homo sapiens, UniProt P08173); type: cell-based; conditions: maximum response as % of the Emax of ACh
T1 sequence (P08173 1-479): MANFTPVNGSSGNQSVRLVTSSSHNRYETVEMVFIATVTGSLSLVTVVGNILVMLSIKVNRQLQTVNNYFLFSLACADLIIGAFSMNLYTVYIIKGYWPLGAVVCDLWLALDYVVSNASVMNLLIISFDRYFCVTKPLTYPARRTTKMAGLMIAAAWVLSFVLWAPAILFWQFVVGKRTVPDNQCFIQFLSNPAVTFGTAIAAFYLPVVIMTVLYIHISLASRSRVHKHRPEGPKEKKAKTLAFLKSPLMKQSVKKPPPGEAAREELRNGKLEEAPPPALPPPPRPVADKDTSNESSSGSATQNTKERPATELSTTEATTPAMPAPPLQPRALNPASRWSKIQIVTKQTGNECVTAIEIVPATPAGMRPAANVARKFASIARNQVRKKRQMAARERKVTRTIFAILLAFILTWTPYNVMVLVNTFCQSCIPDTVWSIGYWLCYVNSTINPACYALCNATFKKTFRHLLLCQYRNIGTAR

wild-type mice [3] = test: Nociceptive response to increasing footshock current intensities; type: in vivo, mouse; conditions: 10 mg/kg IP
Procedure, shortened: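 Mice received vehicle (10% Tween 80 in sterile water, IP) or test compound (10 mg/kg IP) and were placed in conditioning chambers 30 min later. Behavioural responses were scored over rising footshock currents, 0–0.5 mA in 0.05 mA steps. Groups had 6–10 animals. Data: mean ± SEM, one-way ANOVA with Bonferroni test.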

rat M5 receptor = test: Calcium mobilization, selectivity; type: cell-based
Procedure, shortened: (§1)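 Cells were seeded at 15000/well in DMEM with 10% dialyzed FBS, 20 mM HEPES and 1 mM pyruvate, then cultured overnight at 37 °C/5% CO2. M2 and M4 lines were cotransfected with Gqi5. Cells were loaded with 1 μM Fluo-4AM (HBSS, 20 mM HEPES, 2.5 mM probenecid, pH 7.4) for 50 min at 37 °C. ACh was added 140 s after test compound. Calcium signal was expressed as % of the 10 μM ACh maximum.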

rat M4 receptor = target: T2, rat M4 receptor (Rattus norvegicus, UniProt P08485); test: [3H]NMS radioligand binding, modulation of ACh affinity; conditions: ACh displacement of [3H]NMS, modulator 300 nM to 10 μM
T2 sequence (P08485 1-478): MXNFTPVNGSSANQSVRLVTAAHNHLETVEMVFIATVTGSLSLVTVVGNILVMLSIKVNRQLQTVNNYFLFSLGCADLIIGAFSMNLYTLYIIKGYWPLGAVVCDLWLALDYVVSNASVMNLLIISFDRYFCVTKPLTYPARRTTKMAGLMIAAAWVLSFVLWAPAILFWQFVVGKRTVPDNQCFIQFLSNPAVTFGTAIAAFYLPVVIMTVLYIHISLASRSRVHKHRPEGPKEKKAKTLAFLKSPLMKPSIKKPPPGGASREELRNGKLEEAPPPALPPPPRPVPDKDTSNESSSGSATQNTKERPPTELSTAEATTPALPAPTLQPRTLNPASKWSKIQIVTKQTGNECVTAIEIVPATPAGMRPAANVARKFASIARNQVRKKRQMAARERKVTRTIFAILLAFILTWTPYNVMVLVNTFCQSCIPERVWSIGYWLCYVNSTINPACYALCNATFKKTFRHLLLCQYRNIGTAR
Procedure, shortened: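 Membranes came from CHO cells expressing rat M4 cotransfected with Gqi5, homogenized in 50 mM Tris-HCl/0.9% NaCl, pH 7.4. Membranes (10 μg/well) were incubated with 300 pM [3H]NMS, fixed modulator (300 nM–10 μM) or vehicle, and ACh (1 nM–1 mM) for 3 h at room temperature with shaking. Buffer was 100 mM NaCl, 10 mM MgCl2, 20 mM HEPES, […], pH 7.4. Nonspecific binding was set with 10 μM atropine. Bound ligand was filtered and counted; n ≥ 2. Cooperativity was fitted with the […].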

[4] = Amphetamine-induced hyperlocomotion in M4 KO mice; type: in vivo, mouse; conditions: mouse, brain, ip, 10 mg/kg, 10 mg/kg IP
M4 KO mice = test: Amphetamine-induced hyperlocomotion in M4 KO mice; type: in vivo, mouse
in vitro = in vitro ADME; conditions: rat, plasma
human M1 receptor = test: Calcium mobilization, selectivity; type: cell-based
Procedure, shortened: as §1

[5] = Amphetamine-induced hyperlocomotion in rats; type: in vivo; conditions: Sprague-Dawley, rat, brain, po
rats = test: Amphetamine-induced hyperlocomotion in rats; type: in vivo; conditions: rat, amphetamine 0.75 mg/kg SC
rat M2 receptor = test: Calcium mobilization, selectivity; type: cell-based
Procedure, shortened: as §1

[6] = Mouse brain homogenate binding; type: in vitro ADME
[7] = test system: 57 GPCRs, ion channels, and transporters; test: Ricerca lead profiling screen, radioligand binding panel; conditions: 10 μM
wild-type mice [8] = test: Contextual fear conditioning, one-shock paradigm; type: in vivo, mouse; conditions: 3–30 mg/kg, measured 24 h later
Procedure, shortened: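 One-shock contextual conditioning used a 3 min session: 2 min habituation, one 0.4 mA shock, then 59 s before removal. Dosing was vehicle (10% Tween 80 in sterile water) or test compound at 3, 10 or 30 mg/kg IP. Mice were returned to the same chamber 24 h later, and percent time freezing was scored over 3 min.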

Cc1nnc2sc(C(=O)NCc3ccc(S(=O)(=O)C(F)(F)F)cc3)c(N)c2c1C [VU0467154, 5-amino-3,4-dimethyl-N-(4-((trifluoromethyl)sulfonyl)benzyl)thieno[2,3-c]pyridazine-6-carboxamide]
biliary and urinary excretion of the parent compound [1]: Negligible
acquisition of cue-dependent fear conditioning (wild-type mice [2]): enhanced acquisition of cue-dependent fear conditioning
%AChmax (human M4): 55%
footshock threshold to elicit jumping (wild-type mice [3]): increased the threshold to elicit jumping
twitching, flinching, and vocalizing responses to increasing foot shock intensities (wild-type mice [3]): did not alter
potentiation of ACh response (calcium response) (rat M5 receptor): lack of a calcium response
increase in M4 affinity for ACh (α) (rat M4 receptor): 14.5 fold
log α (binding cooperativity with ACh) (rat M4 receptor): 1.16 ± 0.06
concentration at 2.5 h ([4]; mean Cbrain, at 2.5 h postadministration): 217 nM
concentration at 2.5 h ([4]; mean Cbrain,u, 2.5 h, in vitro mouse fubrain 0.014): 3 nM
effect on amphetamine-induced hyperlocomotion (M4 KO mice): had no effect on the time course of amphetamine-induced hyperlocomotion
mean reversal of AHL (M4 KO mice; 10 mg/kg IP, amphetamine […] SC): –6.6%
fraction unbound (in vitro): 0.031
potentiation of ACh response (calcium response) (human M1 receptor): lack of a calcium response
concentration at 1.5 h ([5]; 3 mg/kg, mean Cbrain, PO 3 mg/kg, at 1.5 h postadministration): 750 nM
concentration at 1.5 h ([5]; 3 mg/kg, mean Cbrain,u, PO 3 mg/kg, 1.5 h, in vitro rat fubrain 0.067): 50 nM
concentration at 1.5 h ([5]; 10 mg/kg, mean Cbrain, PO 10 mg/kg, at 1.5 h postadministration): 1100 nM
concentration at 1.5 h ([5]; 10 mg/kg, mean Cbrain,u, PO 10 mg/kg, 1.5 h, in vitro rat fubrain 0.067): 74 nM
concentration at 1.5 h ([5]; 30 mg/kg, mean Cbrain,u, PO 30 mg/kg, 1.5 h, in vitro rat fubrain 0.067): 94 nM
concentration at 1.5 h ([5]; 56.6 mg/kg, mean Cbrain,u, PO 56.6 mg/kg, 1.5 h, in vitro rat fubrain 0.067): 94 nM
mean reversal of AHL (rats; PO 1 mg/kg): 21%
mean reversal of AHL (rats; PO 3 mg/kg): 33%
mean reversal of AHL (rats; PO 10 mg/kg): 46%
mean reversal of AHL (rats; PO 30 mg/kg): 53%
mean reversal of AHL (rats; PO 56.6 mg/kg): 42%
potentiation of ACh response (calcium response) (rat M2 receptor): lack of a calcium response
fraction unbound [6]: 0.014
displacement of the radioligand ([7]; all targets included in this panel): ≤ 30%
displacement of the radioligand ([7]; majority of targets): ≤ 20%
acquisition of contextual fear conditioning behaviors (wild-type mice [8]): dose-dependent enhancement
